The target in series [1] is Mitogen-activated protein kinase 10 (Homo sapiens, UniProt P53779). The experiment in a line: Inhibition of recombinant JNK3 after 60 mins by TR-FRET assay.
Series [2] deals with Mitogen-activated protein kinase 9 (Homo sapiens, UniProt P45984). Description: Inhibition of recombinant JNK2 after 60 mins by TR-FRET assay. For orientation: Time-resolved FRET reads energy transfer from a long-lived donor to a nearby acceptor.
In series [3] the target is Mitogen-activated protein kinase 8 (Homo sapiens, UniProt P45983). Description: Inhibition of recombinant JNK1 after 60 mins by TR-FRET assay.
Series [4] can be described thus: Metabolic stability in mouse liver microsomes assessed as compound remaining after 30 mins. It is filed as ADME, Microsome. The note with it: read-out: Stability. The gist of the method:
(§1)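 Test compound incubated with mouse or human liver microsomes for 30 min. Read-out is the percent of parent compound remaining at the end of the incubation.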
Background: Microsomes from liver hold many membrane-bound enzymes, among them those of drug oxidation.

Series [5] is described as follows: Metabolic stability in human liver microsomes assessed as compound remaining after 30 mins. Format: ADME, Microsome. The note with it: read-out: Stability. The gist of the method:
as §1

Chain of Mitogen-activated protein kinase 8 (P45983 whole entry): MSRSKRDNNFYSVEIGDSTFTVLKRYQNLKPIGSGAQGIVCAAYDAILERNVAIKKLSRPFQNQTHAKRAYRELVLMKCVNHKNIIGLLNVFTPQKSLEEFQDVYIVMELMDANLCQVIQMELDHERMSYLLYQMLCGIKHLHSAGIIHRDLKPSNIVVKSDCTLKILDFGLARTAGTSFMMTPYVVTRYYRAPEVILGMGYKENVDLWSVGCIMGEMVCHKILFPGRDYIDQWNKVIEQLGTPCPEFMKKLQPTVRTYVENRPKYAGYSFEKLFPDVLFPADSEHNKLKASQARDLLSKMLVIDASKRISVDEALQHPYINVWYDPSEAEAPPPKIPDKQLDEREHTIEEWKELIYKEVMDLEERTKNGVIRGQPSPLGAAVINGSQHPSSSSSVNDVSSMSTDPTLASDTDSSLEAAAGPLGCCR
Chain of Mitogen-activated protein kinase 10 (P53779 whole entry): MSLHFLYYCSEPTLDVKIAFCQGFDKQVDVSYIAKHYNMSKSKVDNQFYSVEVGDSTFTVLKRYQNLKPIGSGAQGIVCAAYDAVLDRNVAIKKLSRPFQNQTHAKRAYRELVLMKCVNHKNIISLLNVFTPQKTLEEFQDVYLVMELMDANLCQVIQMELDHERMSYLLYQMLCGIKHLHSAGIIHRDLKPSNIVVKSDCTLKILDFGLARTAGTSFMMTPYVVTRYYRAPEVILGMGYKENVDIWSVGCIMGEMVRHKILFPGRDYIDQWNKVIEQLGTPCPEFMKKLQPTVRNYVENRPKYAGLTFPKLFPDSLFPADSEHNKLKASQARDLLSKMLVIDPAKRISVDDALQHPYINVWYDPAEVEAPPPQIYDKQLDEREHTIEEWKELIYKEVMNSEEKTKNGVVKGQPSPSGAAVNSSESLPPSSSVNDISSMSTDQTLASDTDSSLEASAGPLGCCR
Chain of Mitogen-activated protein kinase 9 (P45984 whole entry): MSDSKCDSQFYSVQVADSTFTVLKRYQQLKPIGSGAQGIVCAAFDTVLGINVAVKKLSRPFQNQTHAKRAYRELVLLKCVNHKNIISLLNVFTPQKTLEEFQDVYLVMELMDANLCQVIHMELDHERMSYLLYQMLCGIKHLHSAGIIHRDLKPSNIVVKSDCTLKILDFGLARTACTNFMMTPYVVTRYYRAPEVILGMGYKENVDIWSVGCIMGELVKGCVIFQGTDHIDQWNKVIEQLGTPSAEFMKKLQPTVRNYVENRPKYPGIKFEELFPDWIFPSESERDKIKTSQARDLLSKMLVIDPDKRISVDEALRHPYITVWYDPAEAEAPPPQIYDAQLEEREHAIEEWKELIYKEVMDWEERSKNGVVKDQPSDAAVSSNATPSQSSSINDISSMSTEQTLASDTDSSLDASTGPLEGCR

As a reminder, the IC50 is the concentration that gives 50% inhibition. Turning to `COCCN(C)C(=O)c1sccc1NC(=O)Cc1ccccc1`, the IC50 in series [1] and in series [2] was over 50 µM in each case.

Consider `NC(=O)c1sccc1NC(=O)Cc1ccccc1`, for which the half-maximal inhibitory concentration (IC50) in series [1] is 4.4 µM; in series [2], over 50 µM; in series [3], 2.6 µM.

With `COC(=O)c1sccc1NC(=O)Cc1ccc(-c2ccncc2)cc1`, the IC50 in series [1] is 0.69 µM; in series [2] it was over 50 µM; in series [3], 0.46 µM.

With `O=C(Cc1ccccc1)Nc1ccsc1CO`, the IC50 in series [1] was over 50 µM.

Take `COC(=O)c1cnccc1NC(=O)Cc1cccc2ccccc12`: the IC50 in series [1] came to 6.5 µM; in series [2], 23.6 µM; in series [3] it was 6.4 µM.

As for `COC(=O)c1sccc1NC(=O)Cc1cccc2ncccc12`, the IC50 in series [1] was found to be 0.61 µM; in series [2], 3 µM; in series [3], 0.3 µM.

Take `O=C(Cc1cccc2ccccc12)Nc1ccsc1-c1ncn[nH]1`: the remaining at 0.5 h in series [4] stood at 1%; in series [5], 11%. The IC50 came to 0.92 µM in series [1], 3 µM in series [2] and 0.53 µM in series [3].

Turning to `COC(=O)c1sccc1NC(=O)Cc1ccccc1`, the figures for the IC50 in series [1], in series [2] and in series [3] were 2.7 µM, 22.8 µM and 0.7 µM, respectively.

In the case of `COCCNC(=O)c1sccc1NC(=O)Cc1ccccc1`, the IC50 in series [1] is 3.8 µM; in series [2] it was over 50 µM; in series [3] it was 2.3 µM.

As to `COC(=O)c1scnc1NC(=O)Cc1cccc2ccccc12`, the IC50 in series [1], in series [2] and in series [3] was over 50 µM in each case.

For `COC(=O)c1sccc1NC(=O)Cc1ccc(OC)cc1`, the IC50 is 1 µM in series [1], 14.1 µM in series [2] and 0.8 µM in series [3].

Take `CCOC(=O)c1sccc1NC(=O)Cc1ccccc1`: the IC50 in series [1] is 0.7 µM; in series [2], 46.6 µM; in series [3] it was 0.3 µM.

As to `COC(=O)c1ccccc1NC(=O)Cc1cccc2ccccc12`, the IC50 was found to be 1.7 µM in series [1], 13.1 µM in series [2] and 2.1 µM in series [3].

Regarding `CCOC(=O)c1c(C)nsc1NC(=O)Cc1cccc2ccccc12`, the IC50 in series [1], in series [2] and in series [3] was over 50 µM in each case.

As for `Cn1ccc(-c2sccc2NC(=O)Cc2cccc3ccccc23)n1`, the remaining at 0.5 h in series [4] and in series [5] was 0% each time. Besides, the IC50 in series [1] is 42.5 µM; in series [2] it was over 50 µM; in series [3] it was 24.1 µM.

Consider `COC(=O)c1nnsc1NC(=O)Cc1cccc2ccccc12`, for which the IC50 in series [1], in series [2] and in series [3] was over 50 µM throughout.

As for `C=C(C)c1sccc1NC(=O)Cc1ccccc1`, the half-inhibitory concentration (IC50) in series [1] was over 50 µM.

Turning to `COC(=O)c1cccnc1NC(=O)Cc1cccc2ccccc12`, the IC50 in series [1], in series [2] and in series [3] was over 50 µM in each case.

`O=C(Cc1cccc2ccccc12)Nc1ccsc1-c1nnco1`: the remaining at 0.5 h in series [4] turned out to be 1%; in series [5] it was 7%. Also, the values for the IC50 in series [1], in series [2] and in series [3] were 5.3 µM, 27.1 µM and 3.2 µM, respectively.

Turning to `COC(=O)c1sccc1NC(=O)Cc1ccc(C(F)(F)F)cc1`, the IC50 is 6.9 µM in series [1], over 50 µM in series [2] and 2 µM in series [3].

Regarding `CC(C)OC(=O)c1sccc1NC(=O)Cc1ccccc1`, the IC50 was 1.4 µM in series [1], 47.7 µM in series [2] and 0.5 µM in series [3].

Regarding `COC(=O)c1cscc1NC(=O)Cc1cccc2ccccc12`, the IC50 in series [1] stood at 0.9 µM; in series [2], 9.9 µM; in series [3], 0.89 µM.

As to `COc1ccc(CC(=O)Nc2ccsc2-c2ncco2)cc1`, the values for the remaining at 0.5 h in series [4] and in series [5] were 9% and 14%, respectively. Besides, the IC50 in series [2] came to 11.9 µM.

In the case of `COC(=O)c1nonc1NC(=O)Cc1cccc2ccccc12`, the IC50 in series [1], in series [2] and in series [3] was over 50 µM throughout.

Regarding `COC(=O)c1sccc1NC(=O)Cc1cccs1`, the IC50 in series [2] came out at 21.4 µM.

Regarding `Cc1nnc(-c2sccc2NC(=O)Cc2cccc3ccccc23)o1`, the remaining at 0.5 h in series [4] turned out to be 0%; in series [5] it was 4%. Moreover, the figures for the IC50 in series [1], in series [2] and in series [3] were 2.1 µM, 16.3 µM and 1.8 µM, respectively.

For the molecule `COC(=O)c1sccc1NC(=O)Cc1ccc2ccccc2c1`, the values for the IC50 in series [1], in series [2] and in series [3] were 3.9 µM, over 50 µM and 0.6 µM, respectively.

In the case of `Cc1ccncc1NC(=O)Cc1cccc2ccccc12`, the IC50 in series [1], in series [2] and in series [3] was over 50 µM each time.

On to `Cc1n[nH]c(-c2sccc2NC(=O)Cc2cccc3ccccc23)n1`, for which the remaining at 0.5 h in series [4] and in series [5] was 1% throughout. Further, the IC50 was 0.55 µM in series [1], 2.4 µM in series [2] and 0.25 µM in series [3].

Consider `COC(=O)c1sccc1NC(=O)Cc1ccc(-n2ccnc2)cc1`, for which the IC50 in series [1] is 1.6 µM; in series [2] it was over 50 µM; in series [3], 1 µM.

Turning to `CC(=O)c1sccc1NC(=O)Cc1ccccc1`, the values for the IC50 in series [1], in series [2] and in series [3] were 17 µM, over 50 µM and 6.3 µM, respectively.

For the molecule `Cc1cc(-c2sccc2NC(=O)Cc2cccc3ccccc23)n[nH]1`, the remaining at 0.5 h in series [4] was 1%; in series [5] it was 2%. Also, the IC50 in series [2] was 1.5 µM.

Take `Cc1nc(-c2sccc2NC(=O)Cc2cccc3ccccc23)n(C)n1`: the remaining at 0.5 h in series [4] and in series [5] was 1% throughout. Also, the IC50 is 31.5 µM in series [1], over 50 µM in series [2] and 30.3 µM in series [3].

For `O=C(Cc1cccc2ccccc12)Nc1ccsc1-c1cc[nH]n1`, the remaining at 0.5 h in series [4] came out at 0%; in series [5] it was 5%. In addition, the IC50 in series [2] is over 50 µM.

`COC(=O)c1sccc1NC(=O)Cc1cccc2ccccc12`: the IC50 in series [1] came to 1.5 µM; in series [2] it was 14.6 µM; in series [3] it was 0.4 µM.

For the molecule `COC(=O)c1sccc1NC(=O)Cc1ccccc1-c1c[nH]nn1`, the IC50 was determined as 12.6 µM in series [1], 35 µM in series [2] and 7 µM in series [3].

Consider `Cc1nccnc1NC(=O)Cc1cccc2ccccc12`, for which the IC50 in series [1] and in series [2] was over 50 µM in each case.

Consider `C/C(=N/O)c1sccc1NC(=O)Cc1ccccc1`, for which the IC50 in series [1] stood at 29 µM.

Consider `COC(=O)c1sccc1NC(=O)Cc1ccncc1`, for which the IC50 is 17.2 µM in series [1], over 50 µM in series [2] and 6.6 µM in series [3].

Regarding `COc1ccc(CC(=O)Nc2ccsc2-n2cncn2)cc1`, the IC50 in series [1] was 45.6 µM; in series [2] it was over 50 µM; in series [3], 43.6 µM.

On to `O=C(Cc1cccc2ccccc12)Nc1ccsc1-n1ccnc1`, for which the results for the remaining at 0.5 h in series [4] and in series [5] were 0% and 17%, respectively. The values for the IC50 in series [1], in series [2] and in series [3] were 9 µM, over 50 µM and 26.9 µM, respectively.

Source of the values: ChEMBL document CHEMBL1287787, “Design and synthesis of disubstituted thiophene and thiazole based inhibitors of JNK” (Bioorg Med Chem Lett, 2010).
